Compound activity (PubChem BioAssay)
The sample as a whole holds a higher share of hits than the screen did.
Lung fibro prol – blocks proliferation of human lung fibroblasts; LL 47 human lung fibroblast viability, ATP luminescence; hits give low values; viability, % at 10 µM; hit rate 1.1% among 85,000;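 active = viability at or below 50% in the single dose screen; inactive = viability above 50%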;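 also: compound exposure lasted 72 h before the ATP readout; 100% = median luminescence of untreated cell-only wells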
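Times – overnight cell rest, 72 h compound treatment at 37 °C · Test system – human lung fibroblast line LL 47, low passage · Amount – 1,150 cells in each well · Controls – cell-only wells, no compound · Doses – 0.1% DMSO in all compound wells · Measured by – CellTiter-Glo luminescence · Buffer or medium – IMEM plus 15% FBS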
HCT116 PTEN-null – growth suppressors of cells with PTEN tumor suppressor deletion; HCT116 PTEN-null viability, CellTiter-Glo, 60 h; hits give low values; viability, % at 10 µM; hit rate 1.2% among 140,000;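 active = viability at or below a set limit, 4 SD under the median of all tested compounds, cut at about 3.7% in these data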;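 also: PTEN knockout HCT116 line with beta catenin targeted HCT116 as companion control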
H69AR inhibit – blocks growth of human H69AR lung tumor cells; H69AR lung tumor viability, ATP luminescence, 72 h; hits give low values; viability, % at 10 µM; hit rate 6% among 85,000;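 active = viability at or below 40%; inactive = viability above 40%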;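 also: multidrug resistant small cell line overexpressing MRP-1 efflux transporter; 100% = mean luminescence of untreated control wells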
HUVEC prolif 384 – human endothelial cell proliferation inhibition; HUVEC proliferation, CellTiter-Glo luminescence, 72 h; hits give low values; viability, % at 10 µM (by protocol); hit rate 1.1% among 86,000; AID 648;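 active = viability at or below 30%; inactive = viability above 30%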;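 also: 100% = median luminescence of DMSO-only cell control wells on each plate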
HCT116 bCat-KO – beta-catenin-lacking colon tumor cell growth suppression | HCT116 beta-catenin knockout viability, CellTiter-Glo, 60 h; hits give low values | viability, % at 10 µM | hit rate 1.5% among 140,000;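 active = viability at or under a set limit, the compound median less 4 SD, cut at about 6% in these data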;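 also: 0% = Hyamine 1622 control at 20 µM and 100% = untreated cell control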
* = called active by the depositor; nt = not tested or not shown.

SMILES	Lung fibro prol	HCT116 PTEN-null	H69AR inhibit	HUVEC prolif 384	HCT116 bCat-KO
CCc1nc(Nc2ccc3c(c2)OCCO3)c2oc3ccccc3c2n1	89	60	38*	40	68
Cc1ccc(S(=O)(=O)/C(C#N)=C/c2c(N3CCC(C(N)=O)CC3)nc3c(C)cccn3c2=O)cc1	91	94	81	74	95
C=CCn1c(=O)/c(=C/c2cc(OC)c(OC)c(OC)c2)s/c1=C(/C#N)c1nc2ccccc2n1C	55	56	10*	50	48
CCCn1c(SCC(=O)N2CCc3ccccc32)nnc1-c1ccco1	106	96	99	103	89
CC(=O)[C@@]1(O)CC[C@H]2[C@@H]3C[C@H](C)C4=CC(=O)CC[C@]4(C)[C@H]3CC[C@@]21C	87	74	6.9*	94	63
CN(C)c1ccc(N/C=C/C(=O)c2ccco2)cc1	107	59	65	72	62
COc1cc2nc(NCCCN3CCN(C)CC3)n3nc(-c4ccccc4)nc3c2cc1OC	87	1.9*	28*	25*	2.2*
CC(=O)Nc1nn(C)c2nc3cc(C)ccc3cc12	100	98	84	86	95
CCOC(=O)C1CCCN(CC(=O)Nc2c(C(=O)OC)[nH]c3ccc(Br)cc23)C1 (stereo not drawn)	95	74	58	73	77
O=c1/c(=C\c2cccn2-c2ccccc2)sc2nc3ccccc3n12	100	102	28*	59	93
CC(=O)c1cc2c(cc1NS(=O)(=O)c1ccc3c(c1)OCCO3)OCO2	89	88	65	97	82
O=C(/C=C/c1cccc(OCc2ccccc2)c1)c1cccnc1	nt	0.7*	nt	nt	2.7*
O=C(Nc1nc2ccc(S(=O)(=O)N3CCCC3)cc2s1)C1CCCCC1	47*	19	23*	41	16
COC(=O)c1cccc(Cn2c(Cl)c(/C=N/NC(=O)c3ccccc3Cl)sc2=O)c1	97	78	31*	79	90
CCCc1nc2ccccc2c(C(=O)OCC(=O)NCc2ccco2)c1CC	94	106	71	90	88
COc1cc2c(=O)n(Cc3ccco3)c(=O)n(CC(=O)c3cccc(Br)c3)c2cc1OC	97	4	2.4*	57	29
O=C(Nc1ccc2nc(-c3cccs3)[nH]c2c1)c1cccs1	92	71	39*	61	78
O=C(COn1nnc2ccc(C(F)(F)F)cc21)Nc1c(Cl)cccc1Cl	nt	84	nt	nt	76
O=C(CSc1nc2ccccc2c(=O)n1CC1CCCCC1)N1CCOCC1	100	89	63	105	94
CN(c1ccc(C(=O)NC2CC2)cc1)S(=O)(=O)c1ccccc1	nt	88	nt	nt	90
Cc1ccc(S(=O)(=O)CCc2nc3ccccc3n2CCC#N)cc1	113	16	14*	100	19
Cc1ccccc1CS(=O)(=O)c1snnc1C	nt	91	nt	nt	96
Cc1ccc(Nc2ncccc2C(N)=O)cc1[N+](=O)[O-]	nt	92	nt	nt	94
CCCc1nc2ccccc2c(C(=O)OCC(=O)Nc2cccc(S(=O)(=O)N3CCOCC3)c2)c1CC	101	nt	35*	55	62
CCOc1ccccc1N1CCN(C(=O)C2c3ccccc3Oc3ccccc32)CC1	68	14	19*	56	15
SMILES	Lung fibro prol	HCT116 PTEN-null	H69AR inhibit	HUVEC prolif 384	HCT116 bCat-KO
CCC(=O)N=c1sc2cc(F)cc(F)c2n1C	94	nt	87	77	nt
COc1ccc(C(CC(=O)O)NC(=O)OC(C)(C)C)cc1 (stereo not drawn)	100	104	89	98	86
CCN(c1ccccc1)S(=O)(=O)c1ccc(OC)c(OC)c1	91	106	105	119	100
CC1=CC(C)(C)N(S(=O)(=O)c2ccc(C)cc2)c2ccc(C)cc21	53	17	22*	66	15
CCOC(=O)CN1C(=O)C(O)(CC(=O)c2cccc(OC)c2)c2ccccc21 (stereo not drawn)	95	56	28*	101	49
COC(=O)c1ccc2c(=O)n(Cc3ccco3)c(SCC(=O)Nc3ccc(C)c(Cl)c3)nc2c1	12*	8	8.1*	50	9
CCn1ncc(C2=NOC(C(=O)Nc3cc(OC)c(Cl)cc3OC)C2)c1C (stereo not drawn)	97	102	39*	92	99
Oc1ccccc1-c1nc2cnccn2c1Nc1ccc2c(c1)OCCO2	93	3.3*	80	94	4.3*
CCCCn1c(-c2nonc2N)nc2ccccc21	84	57	30*	82	64
COc1ccc(N2CCn3c2nc2c3c(=O)n(CCN3CCOCC3)c(=O)n2C)cc1	99	nt	92	95	nt
COc1ccc(Cn2cnc3c([N+](=O)[O-])c(C)c(C)cc32)cc1	nt	83	nt	nt	81
Cc1cc(C)c(O)c(-c2cc(C(=O)NCc3ccccc3)[nH]n2)c1	110	79	90	85	99
COC(CNC(=O)c1ccc(N2CCCC2=O)cc1)OC	93	100	114	84	99
CC(=O)n1cc(-c2ccncc2)c2ccccc21	86	72	68	25*	86
Cc1cccc(N2CCc3c2nc2ccc(Br)cc2c3N)c1	99	40	22*	62	49
Cc1ccc(-c2noc(CCC(=O)NCCCN3CCN(c4cccc(Cl)c4)CC3)n2)cc1	57	5	37*	23*	7
Cc1c(NC2=C(Cl)C(=O)N(c3ccccc3)C2=O)c(=O)n(-c2ccccc2)n1C	100	85	4.8*	106	93
COc1ccc(C(=O)NC(=O)Nc2cc(C)ccn2)cc1	86	57	40*	65	49
Cc1cc[n+](-c2nc3ccccc3nc2[N-]S(=O)(=O)c2cccs2)cc1C	nt	98	nt	nt	88
CNc1c([N+](=O)[O-])ncn1C	100	69	99	113	71
c1ccc(CSc2n[nH]c(-c3ccco3)n2)cc1	110	98	121	105	87
CCOC(=O)c1ccccc1NC(=O)c1n[nH]c(=O)c2ccccc12	nt	3.1*	nt	nt	7
CCCOc1ccc(Cc2c(Cl)nc(SC)nc2N(C)C)cc1	nt	54	nt	nt	47
O=C1NCCN1C(=O)c1cccc(Cl)c1	105	104	101	84	97
COCCNC(=O)c1ccccc1NC(=O)c1cc(OC)cc(OC)c1	nt	96	nt	nt	94
SMILES	Lung fibro prol	HCT116 PTEN-null	H69AR inhibit	HUVEC prolif 384	HCT116 bCat-KO
CCOc1ccc(/C=C2\N=C(c3cccs3)OC2=O)cc1OC	nt	100	nt	nt	97
O=C(NCCCN1CCOCC1)c1ccc(Cl)c(S(=O)(=O)N2CCCCCC2)c1	nt	90	nt	nt	87
O=C(NCc1cccnc1)c1ccc(COc2ccc3c(c2)CCC3)o1	95	64	6.4*	81	75
COc1ccc(NC(=O)/C(Cl)=C(/Cl)S(=O)(=O)Cc2ccccc2)cn1	4.7*	3.0*	1.9*	125	4.5*
CCCc1nc(SCC(=O)N2CCC(Cc3ccccc3)CC2)c2c(=O)n(C)c(=O)n(C)c2n1	105	1.4*	42	3.2*	8
O=C1C2C3C=CC(C2C(=O)N1C1CCCCC1)C1C(=O)N(C2CCCCC2)C(=O)C31 (stereo not drawn)	93	106	104	100	103
